Data published in ChEMBL document CHEMBL2401679, “Synthesis and on-target antibacterial activity of novel 3-elongated arylalkoxybenzamide derivatives as inhibitors of the bacterial cell division protein FtsZ” (2013).
In brackets after ≈: the same amount, converted by molar mass. Activity calls are given as the source filed them. The calls are words filed in the database; no cut-off is given here.

System: Staphylococcus aureus
Test: Inhibition of cell division in penicillin-susceptible Staphylococcus aureus ATCC 25923 at 2048 to 4096 ug/ml after 5 hrs by phase-contrast light microscopy analysis
Type: functional, organism-based
Conditions: not given

SMILES	inhibition
Cc1nc2ccccc2n1CCCCOc1cccc(C(N)=O)c1	inactive
COc1cccc(C(N)=O)c1	inactive
COc1ccc(OCCCCOc2cccc(C(N)=O)c2)cc1	inactive

System: Staphylococcus aureus
Test: Ratio of compound MIC to 3-MBA MIC for penicillin-resistant Staphylococcus aureus clinical isolate
Type: functional
Conditions: not given

SMILES	Ratio
NC(=O)c1cccc(OCCCCCl)c1	512
NC(=O)c1cccc(OCCCCBr)c1	512

System: Bacillus subtilis
Test: Inhibition of cell division in penicillin-susceptible Bacillus subtilis ATCC 9372 at 2048 to 4096 ug/ml after 5 hrs by phase-contrast light microscopy analysis
Type: functional, organism-based
Conditions: not given

SMILES	inhibition
Cc1nc2ccccc2n1CCCCOc1cccc(C(N)=O)c1	inactive
NC(=O)c1cccc(OCCCCn2cncn2)c1	inactive

System: Staphylococcus aureus
Test: Ratio of compound MIC to 3-MBA MIC for penicillin-susceptible Staphylococcus aureus ATCC 25923
Type: functional
Conditions: not given

SMILES	Ratio
NC(=O)c1cccc(OCCCCCl)c1	256
CCCCOCCCCCOc1cccc(C(N)=O)c1	256
NC(=O)c1cccc(OCCCCBr)c1	256

System: Bacillus subtilis
Test: Ratio of compound MIC to 3-MBA MIC for penicillin-susceptible Bacillus subtilis ATCC 9372
Type: functional
Conditions: not given

SMILES	Ratio
CCCCOCCCCCOc1cccc(C(N)=O)c1	512
NC(=O)c1cccc(OCCCCBr)c1	256

System: Streptococcus pyogenes
Test: Antibacterial activity against penicillin-susceptible Streptococcus pyogenes after 24 hrs by broth microdilution method
Type: functional
Conditions: not given
How it was run: (§1)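 MIC by broth microdilution following the NCCLS standard method. Test strains were penicillin-susceptible: B. subtilis ATCC9372, S. aureus ATCC25923, S. pneumoniae ATCC49619 and Streptococcus pyogenes PS.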

SMILES	MIC
NC(=O)c1cccc(OCCCCCl)c1	> 128 µg/mL
CCCCOCCCCCOc1cccc(C(N)=O)c1	> 128 µg/mL
Cc1nc2ccccc2n1CCCCOc1cccc(C(N)=O)c1	> 128 µg/mL
COc1cccc(C(N)=O)c1	> 128 µg/mL
NC(=O)c1cccc(OCCCCn2cncn2)c1	> 128 µg/mL
NC(=O)c1cccc(OCCCCBr)c1	> 128 µg/mL
COc1ccc(OCCCCOc2cccc(C(N)=O)c2)cc1	> 128 µg/mL

System: Streptococcus pneumoniae
Test: Antibacterial activity against penicillin-susceptible Streptococcus pneumoniae ATCC 49619 after 24 hrs by broth microdilution method
Type: functional
Conditions: ATCC 49619, 24 h
How it was run: as §1

SMILES	MIC
NC(=O)c1cccc(OCCCCCl)c1	> 128 µg/mL
CCCCOCCCCCOc1cccc(C(N)=O)c1	> 128 µg/mL
Cc1nc2ccccc2n1CCCCOc1cccc(C(N)=O)c1	> 128 µg/mL
COc1cccc(C(N)=O)c1	> 128 µg/mL
NC(=O)c1cccc(OCCCCn2cncn2)c1	> 128 µg/mL
NC(=O)c1cccc(OCCCCBr)c1	> 128 µg/mL
COc1ccc(OCCCCOc2cccc(C(N)=O)c2)cc1	> 128 µg/mL

System: Staphylococcus aureus
Test: Antibacterial activity against penicillin-resistant Staphylococcus aureus clinical isolate after 24 hrs by broth microdilution method
Type: functional
Conditions: not given
How it was run: (§2)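 MIC by standard broth microdilution following NCCLS recommendations. S. aureus ATCC29213 is a […] strain. The S. aureus PR strain is a penicillin-resistant clinical isolate that has not been characterized. The MIC was taken as the in vitro antibacterial activity value.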

SMILES	MIC
NC(=O)c1cccc(OCCCCCl)c1	8 µg/mL (≈ 35.1 µM)
CCCCOCCCCCOc1cccc(C(N)=O)c1	8 µg/mL (≈ 28.6 µM)
Cc1nc2ccccc2n1CCCCOc1cccc(C(N)=O)c1	> 128 µg/mL
COc1cccc(C(N)=O)c1	4100 µg/mL (≈ 27100 µM)
NC(=O)c1cccc(OCCCCn2cncn2)c1	> 128 µg/mL
NC(=O)c1cccc(OCCCCBr)c1	8 µg/mL (≈ 29.4 µM)
COc1ccc(OCCCCOc2cccc(C(N)=O)c2)cc1	> 128 µg/mL

System: Staphylococcus aureus
Test: Antibacterial activity against penicillin-susceptible Staphylococcus aureus ATCC 25923 after 24 hrs by broth microdilution method
Type: functional
Conditions: ATCC 25923, 24 h
How it was run: as §1

SMILES	MIC
NC(=O)c1cccc(OCCCCCl)c1	8 µg/mL (≈ 35.1 µM)
CCCCOCCCCCOc1cccc(C(N)=O)c1	8 µg/mL (≈ 28.6 µM)
Cc1nc2ccccc2n1CCCCOc1cccc(C(N)=O)c1	1020 µg/mL (≈ 3170 µM)
COc1cccc(C(N)=O)c1	2050 µg/mL (≈ 13500 µM)
NC(=O)c1cccc(OCCCCn2cncn2)c1	1020 µg/mL (≈ 3930 µM)
NC(=O)c1cccc(OCCCCBr)c1	8 µg/mL (≈ 29.4 µM)
COc1ccc(OCCCCOc2cccc(C(N)=O)c2)cc1	4100 µg/mL (≈ 13000 µM)

System: Staphylococcus aureus
Test: Antibacterial activity against […] Staphylococcus aureus ATCC 29213 after 24 hrs by broth microdilution method
Type: functional
Conditions: ATCC 29213, 24 h
How it was run: as §2

SMILES	MIC
NC(=O)c1cccc(OCCCCCl)c1	8 µg/mL (≈ 35.1 µM)
CCCCOCCCCCOc1cccc(C(N)=O)c1	4 µg/mL (≈ 14.3 µM)
Cc1nc2ccccc2n1CCCCOc1cccc(C(N)=O)c1	> 128 µg/mL
COc1cccc(C(N)=O)c1	2050 µg/mL (≈ 13500 µM)
NC(=O)c1cccc(OCCCCn2cncn2)c1	> 128 µg/mL
NC(=O)c1cccc(OCCCCBr)c1	8 µg/mL (≈ 29.4 µM)
COc1ccc(OCCCCOc2cccc(C(N)=O)c2)cc1	> 128 µg/mL

System: Bacillus subtilis
Test: Antibacterial activity against penicillin-susceptible Bacillus subtilis ATCC 9372 after 24 hrs by broth microdilution method
Type: functional
Conditions: ATCC 9372, 24 h
How it was run: as §1

SMILES	MIC
NC(=O)c1cccc(OCCCCCl)c1	32 µg/mL (≈ 141 µM)
CCCCOCCCCCOc1cccc(C(N)=O)c1	8 µg/mL (≈ 28.6 µM)
Cc1nc2ccccc2n1CCCCOc1cccc(C(N)=O)c1	1020 µg/mL (≈ 3170 µM)
COc1cccc(C(N)=O)c1	4100 µg/mL (≈ 27100 µM)
NC(=O)c1cccc(OCCCCn2cncn2)c1	1020 µg/mL (≈ 3930 µM)
NC(=O)c1cccc(OCCCCBr)c1	16 µg/mL (≈ 58.8 µM)
COc1ccc(OCCCCOc2cccc(C(N)=O)c2)cc1	1020 µg/mL (≈ 3250 µM)

System: Staphylococcus aureus
Test: Inhibition of cell division in penicillin-susceptible Staphylococcus aureus ATCC 25923 assessed as lowest concentration required to ballooning after 5 hrs by phase-contrast light microscopy analysis
Type: functional
Conditions: not given
How it was run: (§3)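 Cell morphology of B. subtilis ATCC9372 or S. aureus ATCC25923 was examined by phase-contrast light microscopy. The value recorded is the lowest compound concentration at which B. subtilis filamentation or S. aureus ballooning appeared. This is taken as on-target cell division inhibition.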

SMILES	INH
NC(=O)c1cccc(OCCCCCl)c1	32 µg/mL
CCCCOCCCCCOc1cccc(C(N)=O)c1	16 µg/mL
NC(=O)c1cccc(OCCCCn2cncn2)c1	1024 µg/mL
NC(=O)c1cccc(OCCCCBr)c1	8 µg/mL

System: Bacillus subtilis
Test: Inhibition of cell division in penicillin-susceptible Bacillus subtilis ATCC 9372 assessed as lowest concentration required to filamentation after 5 hrs by phase-contrast light microscopy analysis
Type: functional
Conditions: not given
How it was run: as §3

SMILES	INH
NC(=O)c1cccc(OCCCCCl)c1	16 µg/mL
CCCCOCCCCCOc1cccc(C(N)=O)c1	8 µg/mL
COc1cccc(C(N)=O)c1	512 µg/mL
NC(=O)c1cccc(OCCCCBr)c1	8 µg/mL
COc1ccc(OCCCCOc2cccc(C(N)=O)c2)cc1	32 µg/mL
